Assay results published in ChEMBL document CHEMBL2157889, “Design, synthesis and biological evaluation of heterocyclic azoles derivatives containing pyrazine moiety as potential telomerase inhibitors” (Bioorg Med Chem, 2012).

Experiments:
[1] = system: BGC-823; assay: Antiproliferative activity against human BGC823 cells after 48 hrs by MTT method; type: functional, cell-based; conditions: BGC-823, 48 h
Procedure, shortened: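 MTT assay. Cells were seeded at 10⁴ per well and held 24 h at 37 °C with 5% CO₂. […] After 48 h, 5 mg/mL MTT in PBS was added for 4 h. Formazan was dissolved in DMSO and absorbance read at 490 nm.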

[2] = system: HepG2; assay: Antiproliferative activity against human HepG2 cells after 48 hrs by MTT method; type: functional, cell-based; conditions: HepG2, 48 h
[3] = system: HeLa; assay: Antiproliferative activity against human HeLa cells after 48 hrs by MTT method; type: functional, cell-based
[4] = Antiproliferative activity against human SW1116 cells after 48 hrs by MTT method; type: functional, cell-based; conditions: SW 1116, 48 h
[5] = biological target: Telomerase reverse transcriptase (Homo sapiens, UniProt O14746); assay: Inhibition of telomerase in human HepG2 cells after 24 hrs by TRAP-PCR-ELISA assay; type: cell-based
Procedure, shortened: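 Cells in serum/penicillin/streptomycin medium (37 °C, 5% CO₂) were seeded at 5×10⁴ per T25 flask and allowed to adhere. After 24 h treatment, cells were lysed in RIPA buffer on ice for 30 min and spun at 12,000 g for 20 min at 4 °C. For the kit-based TRAP-PCR-ELISA, PCR ran 94 °C 120 s, then 35 cycles of 94/50/72 °C. Product was hybridised to a DIG probe, captured via biotin-streptavidin, detected with peroxidase anti-DIG, and read at 490 nm.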

[6] = system: HepG2; assay: Induction of apoptosis in human HepG2 cells assessed as late apoptotic cells at 0.25 uM after 24 hrs by annexin VeFITC/PI-based flow cytometry (reference value: 6.84 %); type: functional
[7] = system: HepG2; assay: Induction of apoptosis in human HepG2 cells assessed as early apoptotic cells at 0.5 uM after 24 hrs by annexin VeFITC/PI-based flow cytometry (reference value: 3.28 %); type: functional
[8] = system: HepG2; assay: Induction of apoptosis in human HepG2 cells assessed as late apoptotic cells at 2 uM after 24 hrs by annexin VeFITC/PI-based flow cytometry (reference value: 6.84 %); type: functional
[9] = system: HepG2; assay: Induction of apoptosis in human HepG2 cells assessed as early apoptotic cells at 1 uM after 24 hrs by annexin VeFITC/PI-based flow cytometry (reference value: 3.28 %); type: functional
[10] = system: HepG2; assay: Induction of apoptosis in human HepG2 cells assessed as necrotic cells at 0.5 uM after 24 hrs by annexin VeFITC/PI-based flow cytometry (reference value: 0.7 %); type: functional
[11] = system: HepG2; assay: Induction of apoptosis in human HepG2 cells assessed as viable cells at 0.25 uM after 24 hrs by annexin VeFITC/PI-based flow cytometry (reference value: 89.18 %); type: functional; conditions: HepG2, 24 h, read-out: Activity
[12] = system: HepG2; assay: Induction of apoptosis in human HepG2 cells assessed as early apoptotic cells at 0.25 uM after 24 hrs by annexin VeFITC/PI-based flow cytometry (reference value: 3.28 %); type: functional
[13] = system: HepG2; assay: Induction of apoptosis in human HepG2 cells assessed as necrotic cells at 0.25 uM after 24 hrs by annexin VeFITC/PI-based flow cytometry (reference value: 0.7 %); type: functional
[14] = system: HepG2; assay: Induction of apoptosis in human HepG2 cells assessed as viable cells at 0.5 uM after 24 hrs by annexin VeFITC/PI-based flow cytometry (reference value: 89.18 %); type: functional; conditions: HepG2, 24 h, read-out: Activity
[15] = system: HepG2; assay: Induction of apoptosis in human HepG2 cells assessed as late apoptotic cells at 1 uM after 24 hrs by annexin VeFITC/PI-based flow cytometry (reference value: 6.84 %); type: functional
[16] = system: HepG2; assay: Induction of apoptosis in human HepG2 cells assessed as viable cells at 2 uM after 24 hrs by annexin VeFITC/PI-based flow cytometry (reference value: 89.18 %); type: functional; conditions: HepG2, 24 h, read-out: Activity
[17] = system: HepG2; assay: Induction of apoptosis in human HepG2 cells assessed as late apoptotic cells at 0.5 uM after 24 hrs by annexin VeFITC/PI-based flow cytometry (reference value: 6.84 %); type: functional
[18] = system: HepG2; assay: Induction of apoptosis in human HepG2 cells assessed as necrotic cells at 2 uM after 24 hrs by annexin VeFITC/PI-based flow cytometry (reference value: 0.7 %); type: functional
[19] = system: HepG2; assay: Induction of apoptosis in human HepG2 cells assessed as viable cells at 1 uM after 24 hrs by annexin VeFITC/PI-based flow cytometry (reference value: 89.18 %); type: functional; conditions: HepG2, 24 h, read-out: Activity
[20] = system: HepG2; assay: Induction of apoptosis in human HepG2 cells assessed as early apoptotic cells at 2 uM after 24 hrs by annexin VeFITC/PI-based flow cytometry (reference value: 3.28 %); type: functional
[21] = system: HepG2; assay: Induction of apoptosis in human HepG2 cells assessed as necrotic cells at 1 uM after 24 hrs by annexin VeFITC/PI-based flow cytometry (reference value: 0.7 %); type: functional
[22] = system: HepG2; assay: Induction of apoptosis in human HepG2 cells after 24 hrs by annexin VeFITC/PI-based flow cytometry; type: functional, cell-based

Sequence of Telomerase reverse transcriptase (O14746 whole entry): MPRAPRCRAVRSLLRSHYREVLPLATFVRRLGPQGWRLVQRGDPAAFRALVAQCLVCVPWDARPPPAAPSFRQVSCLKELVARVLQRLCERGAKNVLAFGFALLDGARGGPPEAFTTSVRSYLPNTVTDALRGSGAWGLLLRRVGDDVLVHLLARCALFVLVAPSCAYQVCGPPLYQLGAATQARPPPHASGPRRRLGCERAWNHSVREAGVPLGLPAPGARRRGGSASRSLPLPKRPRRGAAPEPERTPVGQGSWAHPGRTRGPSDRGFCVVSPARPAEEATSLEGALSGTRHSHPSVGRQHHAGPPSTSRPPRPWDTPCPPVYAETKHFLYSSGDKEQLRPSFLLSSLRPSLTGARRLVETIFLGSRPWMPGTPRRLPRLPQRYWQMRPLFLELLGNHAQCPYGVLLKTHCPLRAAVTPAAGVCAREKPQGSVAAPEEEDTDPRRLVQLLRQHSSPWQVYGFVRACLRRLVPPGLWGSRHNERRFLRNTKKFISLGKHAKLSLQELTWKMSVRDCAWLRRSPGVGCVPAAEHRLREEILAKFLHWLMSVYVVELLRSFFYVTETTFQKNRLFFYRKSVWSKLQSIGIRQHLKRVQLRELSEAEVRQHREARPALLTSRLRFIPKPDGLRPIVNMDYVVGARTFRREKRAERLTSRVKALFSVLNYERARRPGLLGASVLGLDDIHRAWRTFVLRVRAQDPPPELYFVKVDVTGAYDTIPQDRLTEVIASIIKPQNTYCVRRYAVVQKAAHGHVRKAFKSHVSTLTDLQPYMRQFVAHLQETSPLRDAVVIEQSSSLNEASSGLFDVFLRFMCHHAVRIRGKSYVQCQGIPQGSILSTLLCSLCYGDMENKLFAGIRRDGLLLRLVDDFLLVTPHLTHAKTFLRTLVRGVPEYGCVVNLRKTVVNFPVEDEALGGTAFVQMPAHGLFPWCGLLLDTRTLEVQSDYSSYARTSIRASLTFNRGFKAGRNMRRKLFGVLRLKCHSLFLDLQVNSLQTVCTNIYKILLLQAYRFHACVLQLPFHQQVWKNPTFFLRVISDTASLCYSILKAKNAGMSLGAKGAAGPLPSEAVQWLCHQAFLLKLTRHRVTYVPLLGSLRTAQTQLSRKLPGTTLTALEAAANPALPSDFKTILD

Fc1ccccc1CSc1nnc(-c2cnccn2)s1
IC50 [1]: 18.4 µM
IC50 [2]: 9.52 µM
IC50 [3]: 32.7 µM
IC50 [4]: 6.77 µM

Fc1ccc(CSc2nnc(-c3cnccn3)o2)c(F)c1
IC50 [1]: 33 µM
IC50 [2]: 14.4 µM
IC50 [3]: 26.7 µM
IC50 [4]: 19.3 µM

Brc1cccc(CSc2nnc(-c3cnccn3)o2)c1
IC50 [5]: 3.59 µM
IC50 [1]: 11.5 µM
IC50 [2]: 5.79 µM
IC50 [3]: 30.3 µM
IC50 [4]: 5.06 µM

Fc1cccc(F)c1CSc1nnc(-c2cnccn2)s1
IC50 [1]: 18.6 µM
IC50 [2]: 6.9 µM
IC50 [3]: 29.2 µM
IC50 [4]: 16.8 µM

c1ccc(CSc2nnc(-c3cnccn3)n2-c2ccccc2)cc1
IC50 [1]: > 50 µM
IC50 [2]: 17.1 µM
IC50 [3]: 35.6 µM
IC50 [4]: 15.4 µM

Brc1ccc(CSc2nnc(-c3cnccn3)n2-c2ccccc2)cc1
IC50 [5]: 7.13 µM
IC50 [1]: 19.8 µM
IC50 [2]: 11.4 µM
IC50 [3]: 8.63 µM
IC50 [4]: 6.21 µM

Clc1ccc(CSc2nnc(-c3cnccn3)n2-c2ccccc2)cc1
IC50 [5]: 13.4 µM
IC50 [1]: 27.7 µM
IC50 [2]: 15.3 µM
IC50 [3]: > 50 µM
IC50 [4]: 12.5 µM

Fc1ccc(CSc2nnc(-c3cnccn3)n2-c2ccccc2)cc1
IC50 [5]: 15 µM
IC50 [1]: 27.2 µM
IC50 [2]: 10.1 µM
IC50 [3]: 7.3 µM
IC50 [4]: 4.12 µM

Fc1ccc(CSc2nnc(-c3cnccn3)s2)cc1
IC50 [5]: 12.1 µM
IC50 [1]: 29.3 µM
IC50 [2]: 10.1 µM
IC50 [3]: > 50 µM
IC50 [4]: 17.1 µM

Brc1ccccc1CSc1nnc(-c2cnccn2)o1
IC50 [5]: 3.55 µM
IC50 [1]: 17.6 µM
IC50 [2]: 4.22 µM
IC50 [3]: 8.89 µM
IC50 [4]: 2.46 µM

Clc1cccc(CSc2nnc(-c3cnccn3)s2)c1
IC50 [5]: 3.12 µM
IC50 [1]: 14.7 µM
IC50 [2]: 7.03 µM
IC50 [3]: 29.7 µM
IC50 [4]: 12.1 µM

Fc1ccc(CSc2nnc(-c3cnccn3)o2)cc1
IC50 [5]: 17.1 µM
IC50 [1]: > 50 µM
IC50 [2]: 16.5 µM
IC50 [3]: 41.6 µM
IC50 [4]: 22.7 µM

Brc1ccccc1CSc1nnc(-c2cnccn2)n1-c1ccccc1
IC50 [1]: 36.2 µM
IC50 [2]: 11.6 µM
IC50 [3]: > 50 µM
IC50 [4]: 19.4 µM

Clc1cccc(CSc2nnc(-c3cnccn3)n2-c2ccccc2)c1
IC50 [1]: 20.3 µM
IC50 [2]: 19.6 µM
IC50 [3]: 13.5 µM
IC50 [4]: 6.61 µM

Clc1ccccc1CSc1nnc(-c2cnccn2)s1
IC50 [1]: 20.3 µM
IC50 [2]: 10.8 µM
IC50 [3]: 28.9 µM
IC50 [4]: 7.53 µM

Fc1cccc(F)c1CSc1nnc(-c2cnccn2)n1-c1ccccc1
IC50 [5]: 24.2 µM
IC50 [1]: > 50 µM
IC50 [2]: 22.6 µM
IC50 [3]: > 50 µM
IC50 [4]: 24.1 µM

c1ccc(CSc2nnc(-c3cnccn3)s2)cc1
IC50 [1]: 21.2 µM
IC50 [2]: 11.3 µM
IC50 [3]: 34.4 µM
IC50 [4]: 7.88 µM

Fc1cccc(F)c1CSc1nnc(-c2cnccn2)o1
IC50 [1]: > 50 µM
IC50 [2]: 17.1 µM
IC50 [3]: > 50 µM
IC50 [4]: 23.8 µM

Brc1ccc(CSc2nnc(-c3cnccn3)s2)cc1
Activity [6]: 8.62%
Activity [7]: 11.48%
IC50 [5]: 1.24 µM
Activity [8]: 35.16%
Activity [9]: 14.96%
Activity [10]: 3.62%
IC50 [1]: 25.2 µM
viability at 0.25 µM [11]: 85.3%
Activity [12]: 4.36%
Activity [13]: 1.72%
viability at 0.5 µM [14]: 60.9%
Activity [15]: 30.6%
viability at 2 µM [16]: 44.5%
Activity [17]: 24.02%
Activity [18]: 2.82%
viability at 1 µM [19]: 50.3%
Activity [20]: 17.54%
IC50 [2]: 0.78 µM
IC50 [3]: 12.4 µM
Activity [21]: 4.18%
IC50 [4]: 1.47 µM
Activity [22]: Dose-dependent effect

Fc1ccccc1CSc1nnc(-c2cnccn2)o1
IC50 [1]: 18.2 µM
IC50 [2]: 12.5 µM
IC50 [3]: 25.3 µM
IC50 [4]: 16.8 µM

Clc1ccccc1CSc1nnc(-c2cnccn2)o1
IC50 [1]: 27.7 µM
IC50 [2]: 12.3 µM
IC50 [3]: 23 µM
IC50 [4]: 15.1 µM

Clc1cccc(CSc2nnc(-c3cnccn3)o2)c1
IC50 [5]: 6.38 µM
IC50 [1]: 15.8 µM
IC50 [2]: 7.5 µM
IC50 [3]: 14.6 µM
IC50 [4]: 7.88 µM

c1ccc(CSc2nnc(-c3cnccn3)o2)cc1
IC50 [1]: 25 µM
IC50 [2]: 11.2 µM
IC50 [3]: 21.1 µM
IC50 [4]: 34 µM

Clc1ccccc1CSc1nnc(-c2cnccn2)n1-c1ccccc1
IC50 [1]: 34.7 µM
IC50 [2]: 18.8 µM
IC50 [3]: > 50 µM
IC50 [4]: 18.1 µM

CN[C@@H]1C[C@H]2O[C@@](C)([C@@H]1OC)n1c3ccccc3c3c4c(c5c6ccccc6n2c5c31)C(=O)NC4 [STAUROSPORINE]
IC50 [1]: 6.83 µM

Fc1ccccc1CSc1nnc(-c2cnccn2)n1-c1ccccc1
IC50 [5]: 17.6 µM
IC50 [1]: > 50 µM
IC50 [2]: 19.3 µM
IC50 [3]: 44.1 µM
IC50 [4]: 18.8 µM

Fc1ccc(CSc2nnc(-c3cnccn3)s2)c(F)c1
IC50 [1]: 14.5 µM
IC50 [2]: 9.63 µM
IC50 [3]: 20.9 µM
IC50 [4]: 5.18 µM

Brc1ccc(CSc2nnc(-c3cnccn3)o2)cc1
IC50 [1]: 25.7 µM
IC50 [2]: 13.2 µM
IC50 [3]: 21.6 µM
IC50 [4]: 14.4 µM

Brc1ccccc1CSc1nnc(-c2cnccn2)s1
IC50 [5]: 3.97 µM
IC50 [1]: 18.9 µM
IC50 [2]: 9.81 µM
IC50 [3]: 21.3 µM
IC50 [4]: 6.95 µM

Brc1cccc(CSc2nnc(-c3cnccn3)s2)c1
IC50 [5]: 1.54 µM
IC50 [1]: 16.7 µM
IC50 [2]: 1.79 µM
IC50 [3]: 5.43 µM
IC50 [4]: 5.26 µM

Clc1ccc(CSc2nnc(-c3cnccn3)o2)cc1
IC50 [1]: 30 µM
IC50 [2]: 11.5 µM
IC50 [3]: 24.6 µM
IC50 [4]: 17.3 µM

O=c1[nH]cc(F)c(=O)[nH]1 [FLUOROURACIL]
IC50 [2]: 1.3 µM
IC50 [3]: 3.25 µM
IC50 [4]: 2.41 µM

Clc1ccc(CSc2nnc(-c3cnccn3)s2)cc1
IC50 [5]: 7.88 µM
IC50 [1]: 13.4 µM
IC50 [2]: 6.23 µM
IC50 [3]: 18.9 µM
IC50 [4]: 4.77 µM

Fc1ccc(CSc2nnc(-c3cnccn3)n2-c2ccccc2)c(F)c1
IC50 [1]: 17.8 µM
IC50 [2]: 10.4 µM
IC50 [3]: 12.5 µM
IC50 [4]: 4.65 µM

Brc1cccc(CSc2nnc(-c3cnccn3)n2-c2ccccc2)c1
IC50 [1]: 18.3 µM
IC50 [2]: 10.6 µM
IC50 [3]: 9.58 µM
IC50 [4]: 5.03 µM
